Rows were chosen to be rich in hits. Some 5.5% of all compounds tested hit in one or more screens of this group.
HSV replic up: enhancers of HSV replication in host cells, fold increase, host cell viability; maximum fold increase; 220,000 compounds, 0.005% hits; AID 1956, 2009; HSV replication augmentation in cells; in the data active means maximum fold increase above about 1.5; inconclusive means no clear call, values can overlap the other calls; tested in PC3 cells
Cl transport mod: KCC2 cotransporter modulators, thallium flux, primary screen, cell-based, HEK293 KCC2, FluoZin-2 fluorescence, MLSMR; AID 1456, 2008; B-score of Tl+ flux slope (higher = more flux/activation; lower = inhibition) at 10 µM; KCC2 cells, thallium flux FluoZin-2 fluorescence; 190,000 compounds, 2.2% hits;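 active means thallium flux slope and its plate-corrected score both differing from the plate sample mean at a set confidence after two filtering rounds, in either direction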;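 further: slope of fluorescence scaled to starting intensity during 10 to 20 s after thallium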
Target sequence (Q9H2X9 whole entry, looked up): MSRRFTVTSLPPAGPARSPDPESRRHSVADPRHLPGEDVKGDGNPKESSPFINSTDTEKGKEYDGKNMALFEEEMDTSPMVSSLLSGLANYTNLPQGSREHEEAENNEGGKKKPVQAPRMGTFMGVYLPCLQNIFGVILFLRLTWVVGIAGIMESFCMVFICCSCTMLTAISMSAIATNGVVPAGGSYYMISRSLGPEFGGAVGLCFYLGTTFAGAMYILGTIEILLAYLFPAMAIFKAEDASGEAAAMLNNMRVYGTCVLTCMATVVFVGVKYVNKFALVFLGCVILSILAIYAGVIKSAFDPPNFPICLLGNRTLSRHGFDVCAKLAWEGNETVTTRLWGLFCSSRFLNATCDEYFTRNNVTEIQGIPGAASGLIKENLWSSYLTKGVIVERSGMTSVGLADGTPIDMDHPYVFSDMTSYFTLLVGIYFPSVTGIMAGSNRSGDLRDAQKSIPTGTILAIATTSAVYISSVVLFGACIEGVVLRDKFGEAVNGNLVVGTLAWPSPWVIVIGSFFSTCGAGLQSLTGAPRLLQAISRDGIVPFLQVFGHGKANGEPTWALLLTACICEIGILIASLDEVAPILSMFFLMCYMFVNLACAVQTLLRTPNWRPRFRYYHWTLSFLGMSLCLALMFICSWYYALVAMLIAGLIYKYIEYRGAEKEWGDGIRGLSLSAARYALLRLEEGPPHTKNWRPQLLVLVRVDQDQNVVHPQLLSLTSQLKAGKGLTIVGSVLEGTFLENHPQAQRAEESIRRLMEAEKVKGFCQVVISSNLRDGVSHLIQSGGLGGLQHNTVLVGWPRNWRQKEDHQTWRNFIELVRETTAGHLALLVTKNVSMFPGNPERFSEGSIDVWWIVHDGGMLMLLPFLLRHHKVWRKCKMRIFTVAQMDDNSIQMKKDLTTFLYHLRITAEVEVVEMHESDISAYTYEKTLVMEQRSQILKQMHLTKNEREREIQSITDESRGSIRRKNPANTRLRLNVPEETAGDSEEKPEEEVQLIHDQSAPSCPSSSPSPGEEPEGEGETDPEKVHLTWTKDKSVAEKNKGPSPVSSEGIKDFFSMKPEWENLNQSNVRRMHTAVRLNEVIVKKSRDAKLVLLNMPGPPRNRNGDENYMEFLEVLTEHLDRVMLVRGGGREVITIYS
STAT1 activator: STAT1 signaling activators, primary screen, cell-based, HTS, luciferase reporter; activation (% of control), % at 5.5 µM; NIH 3T3 STAT1-luciferase reporter, IFN-gamma, luminescence; 100% = IFN-gamma alone, no compound; AID 932, 2007; 200,000 compounds, 2.6% hits;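 active means activation above the screen-wide mean activation plus 3 SD, cut at about 130% in these data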
STAT1 blocker: STAT1 signaling inhibitors, primary screen, cell-based, HTS, luciferase reporter; NIH 3T3 STAT1-luciferase reporter, IFN-gamma, luminescence; inhibition, % at 5.5 µM; 200,000 compounds, 0.35% hits; AID 920, 2007;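 active means inhibition above a set limit, the mean inhibition across all tested compounds plus 3 SD, cut at about 34% in these data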
STAT3 act: IL-6 driven STAT3 reporter potentiators, primary screen, U3A cells, luciferase, luminescence, MLSCN library; 190,000 compounds, 0.91% hits; IL-6 STAT3-luciferase reporter; 100% = signal with IL-6 EC80 alone; activation (% of control), % at 5.6 µM;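 active means activation above the screen-wide mean of compound activation plus 3 SD, cut at about 130% in these data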
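Detection: reporter luminescence signal / Assay system: STAT1-lacking human U3A cells, STAT3 luciferase reporter / Incubation: compound pre-incubation 1 h before IL-6, then 6 h stimulation at 37 °C / Control set: IL-6-only high control / Read-out: % activation relative to IL-6 control / Probe or stimulus: Interleukin-6, 33 ng/mL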
STAT3 inh: IL-6 driven STAT3 reporter inhibitors, primary screen, U3A cells, luciferase, luminescence, MLSCN library; inhibition, % at 5.5 µM; AID 862, 2007; IL-6 STAT3-luciferase reporter; host cell line lacks STAT1; 190,000 compounds, 0.89% hits;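 active means inhibition above the mean inhibition across all screened compounds plus 3 SD, cut at about 44% in these data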
Large screens that a line does not name were inactive.

O=S(=O)(Nc1nccs1)c1ccc(F)cc1	none
CC(=O)c1c(C)[nH]c(C(=O)NCCc2ccccc2)c1C	STAT1 activator 149.2
Cc1cc(C(=O)CSc2nncs2)c(C)n1-c1c(C)n(C)n(-c2ccccc2)c1=O	none
CCC(C)n1c(=S)[nH]c2c(sc3ccc([N+](=O)[O-])cc32)c1=O (stereo unspecified)	Cl transport mod 53
COc1c(C)cc(C(=O)C2CCCN(C(=O)c3cccc(-n4cccn4)c3)C2)cc1C (stereo unspecified)	none
CCn1c(SCC(=O)NC(=O)NCc2ccco2)nc2sc(C)c(C)c2c1=O	Cl transport mod 16 (no result: HSV replic up)
Cc1ccc(NC(=S)NCc2ccc3c(c2)cc(C)n3C)c(C)c1	none
Cc1ccc(C)c(S(=O)(=O)N2CC(=O)N(CCc3ccccc3)C(=O)C2)c1	none
O=c1c2ccccc2cnn1-c1ccc2ccccc2c1	STAT1 activator 131
c1cncc(-c2nc(-c3ccc4c(c3)OCO4)cs2)c1	STAT1 activator 143
Cc1cc(C)c(S(=O)(=O)NCC(=O)NCc2ccco2)c(C)c1	none (no result: HSV replic up)
O=C(Nc1ccc(F)cc1)NC1CCN(Cc2ccccc2)CC1	none
N#Cc1c2n(c3c(=O)[nH]cnc13)CCCC2	none
Cc1ccccc1OCc1nnc2c3cnn(C)c3ncn12	STAT1 activator 138.7 (no result: HSV replic up)
CN(C)c1ccc(/C=C(/C#N)C(=O)NCc2ccccc2)o1	HSV replic up inconclusive, STAT1 activator 129
Cc1c(CN2CCC(CO)(Cc3cccc(C(F)(F)F)c3)CC2)c2ccccc2n1C	none (no result: Cl transport mod)
CCOC(=O)c1ccc2nc(NC(=O)c3cccs3)sc2c1	STAT1 activator 140
O=C(NC1CCCCC1)C(c1ccc2ncccc2c1)N(Cc1ccccc1)C(=O)c1cccs1 (stereo unspecified)	STAT1 blocker 36 (no result: Cl transport mod)
CC(C)(C)C(=O)NC(=C(Cl)Cl)P(=O)(O)O	Cl transport mod -3.8
CCCCn1nnc(NC(=O)c2cc3ccccc3o2)n1	STAT1 activator 135
CC(C)(C)C(=O)N1CCc2cc(-c3csc(N)n3)ccc21	STAT1 blocker 37, STAT3 inh 85
CN1OC(COC(=O)c2ccccc2)CC1c1ccccc1 (stereo unspecified)	STAT1 activator 129.9
Cc1ccc(NC(=O)/C=C/c2ccco2)nc1	STAT1 activator 147
Cc1cc(C)c2nc(SCC(=O)NCCC3=CCCCC3)cc(C)c2c1	Cl transport mod 12
Cn1c(NC(=O)/C=C/c2ccccc2)cc(=O)n(C)c1=O	STAT1 activator 139
N#C/C(=N\Nc1ccc(F)cc1)C(=N)N1CCCCCC1	STAT1 activator 150.1
O=C(COc1ccccc1)NC(=S)Nc1cccc([N+](=O)[O-])c1	Cl transport mod 43
COc1cccc(NC(=O)CCNC(=O)Cn2ccc3ccccc3c2=O)c1	none (no result: Cl transport mod)
CC(C)c1ccc(NC(=O)COc2ccc(F)cc2C(=O)c2cnn(-c3ccccc3)c2)cc1	STAT1 activator 140, STAT3 act 147
COC(=O)c1ccc(NC(=O)Cn2nnc3ccccc32)cc1	STAT1 activator 134
O=C(N/N=C/c1ccccc1Cl)c1cccc(F)c1	STAT1 activator 148
Cc1ccc(-c2nn(-c3ccccc3)cc2C=O)o1	STAT1 activator 143
COc1ccc(C(C)=O)cc1Cn1cnc2c(cnn2C)c1=O	none (no result: STAT1 activator, STAT1 blocker, STAT3 act, STAT3 inh)
CC(C)(C)c1csc(NC(=O)c2cccs2)n1	STAT1 activator 130
Cc1cc(C)c2nc(SC(C)C(=O)NCC(=O)Nc3ccc(F)c(F)c3F)cc(C)c2c1 (stereo unspecified)	Cl transport mod 12
Cc1ccc(C(=O)Nc2ccc3c(c2)CCC3)o1	STAT1 activator 137
CCOCCCNC(=O)C(NC(=O)Cc1cccs1)c1ccccc1 (stereo unspecified)	none
Cn1ccnc1SCC(=O)c1ccc2ccccc2c1	STAT1 activator 146
c1ccc(-n2ncc3c(NCCN4CCOCC4)ncnc32)cc1	STAT1 activator 133 (no result: Cl transport mod)
C#CC(=O)N(c1cc(OC)ccc1OC)C(C(=O)NC1CCCC1)c1cccs1 (stereo unspecified)	STAT1 blocker 75, STAT3 inh 114
C(=N\Nc1nc(-c2ccccc2)cs1)/c1cccs1	STAT1 activator 145 (no result: Cl transport mod)
COc1ccc(OC)c(-n2c(C)ccc2-c2ccc(S(C)(=O)=O)cc2)c1	none (no result: Cl transport mod)
O=c1cc(CSc2nc(NCc3ccccc3)c3ccccc3n2)nc2ccc(Cl)cn12	none
c1ccc(-c2nnc(-c3ccccc3)o2)cc1	STAT1 activator 139
O=C(/C=C/c1c(F)cccc1Cl)Nc1nc2ccccc2[nH]1	STAT1 activator 130
Cc1ccsc1C(=O)N1CCCC(C(=O)c2cc(F)ccc2F)C1 (stereo unspecified)	none
CCc1ccc2nc(SCC(=O)Nc3nnc(C)s3)c(C)cc2c1	none
COc1cc(SC)ccc1C(=O)OCC(=O)NC1CC1	none
c1ccc(CSc2ccc(-c3ccco3)nn2)cc1	STAT1 activator 145
CCC(=O)Nc1ccc2c(c1)OCCO2	none
Cn1c(NC(=O)c2ccc(S(=O)(=O)N3CCOCC3)cc2)cc(=O)n(C)c1=O	none
O=C(NC(=S)N1CCCCCC1)c1ccc(Cl)cc1Cl	Cl transport mod 88
CCc1ccccc1NC(=O)CCCSc1nc2ccccc2s1	none
Cc1nn2c3ccccc3nc2c2ccccc12	STAT3 act 134.4 (no result: Cl transport mod)
Cc1[nH]c(=S)c(C#N)c(C)c1Cc1ccccc1	none (no result: Cl transport mod, STAT1 activator, STAT1 blocker, STAT3 act, STAT3 inh)
Cc1ccc(-c2nc3ccccn3c2C=O)cc1	STAT1 activator 132.3
CCN1C(=O)/C(=C/C=C2/SCCN2C)SC1=S	HSV replic up inconclusive, STAT1 activator 152.3, STAT3 inh 59.0
CCOC(=O)c1cc(C)sc1NC(=O)C(c1ccccc1)c1ccccc1	none
C/C(=N\NC(=O)CNc1ccccc1)c1ccccc1	none
O=C(/C=C/c1ccco1)Nc1cccnc1	none
c1csc(CCNc2ncnc3sc4c(c23)CCC4)c1	Cl transport mod -4.5 (no result: STAT1 activator, STAT1 blocker, STAT3 act, STAT3 inh)
CCOc1ccc(OCCSc2nnnn2-c2ccccc2)cc1	none
Cc1nc(COC(=O)c2ccc(CO)cc2)cs1	none
CC(=O)c1cccc(NC(=O)c2cc3nc(C)cc(C)n3n2)c1	STAT1 activator 145
O=C(Nc1ccccc1C(=O)NC(Cc1ccccc1)C(=O)NC1CCCCC1)c1ccccc1 (stereo unspecified)	none
CN1CCN(/C=N/c2sc3c(c2C#N)CCCCC3)CC1	STAT1 activator 146
O=C(Nc1nc2ccc(S(=O)(=O)N3CCCCC3)cc2s1)c1cccnc1	none (no result: Cl transport mod)
COc1ccc(-c2nnc(SCC(=O)NC(C)c3ccccc3)o2)cc1OC (stereo unspecified)	none

High-throughput results (PubChem)
